Experimental data reported in PMC6051889 (ACS chemical neuroscience, 2018).

Columns and labels:
[1] = Plasma pharmacokinetics in mice; format: in vivo; conditions: BALB/c mouse, IV
In short: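 Balb/c mice received a single IV or oral-gavage dose, with low-dose isoflurane restraint for gavage. Each mouse gave one time point: 3 mice per point, 10 time points. Blood was taken by cardiac puncture under deep isoflurane anaesthesia, and plasma was assayed for parent compound by validated LC-MS/MS.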

[2] = Plasma stability, mouse plasma
[3] = Microsomal stability
[4] = IV doses 30–60 mg/kg, within 5 min, Male CD1 mice; cited from earlier work

CC(C)C[C@H](NC(=O)[C@H](Cc1ccccc1)NC(=O)CNC(=O)CNC(=O)[C@@H](N)Cc1ccc(O)cc1)C(=O)O [Compound 1, Leu-enkephalin]
time until completely consumed in plasma [1]: ≤ 5 min
remaining at 4 h, 50 μM [2]: > 90%
microsomal degradation ([3]; in the absence of NADPH): slowly degraded
material metabolized ([3]; mouse, rat and human NADPH-charged microsomes, 2 h, 0.50 μM): 38–50%

[D-Pen^2,D-Pen^5]-enkephalin [DPDPE]
in vivo antinociceptive activity (hotplate) [4]: demonstrated in vivo antinociceptive activity
